# Screening results deposited in PubChem by several laboratories.
# Sampled rows, rich in hits. Any-hit rate of the full collection: about 6.8%.
# HEK293 NFkB inh: lowers PMA/ionomycin-induced NF-kB signal in HEK293 cells | HEK-293 NF-kB luciferase reporter, luminescence | inhibition, % at 3 µM | 62,000 compounds, 0.21% hits;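 active means inhibition above the mean of all tested compounds plus 3 SD, cut at about 40% in these data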;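 further: 0% = stimulated DMSO wells and 100% = 10 µM reference inhibitor 5653914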
#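 Material: HEK-293 cells with stable firefly luciferase reporter driven by four HIV NF-kB elements / Also added: PMA plus ionomycin mix as NF-kB-activating stimulus / Compound dosing: 3 µM once, 0.30% DMSO / Times: 1 h pretreatment, 16 h stimulation, 37 °C / Signal: luminescence / Evaluation: per-plate % inhibition versus controls / Benchmarks: DMSO and 10 µM reference inhibitor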
# DUSP1 inh: inhibitors of human MKP-1 phosphatase; P28562; recombinant MKP-1, OMFP hydrolysis fluorescence; inhibition, %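 (compounds tested at a single concentration somewhere between 10 and 100 µM)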; 65,000 compounds, 0.15% hits; AID 374;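 active means inhibition above about 50%, limit read from the data; inconclusive means inhibition over screen mean plus 3 SD, below that limit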;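 further: 0% = DMSO max control wells and 100% = wells with enzyme stopped by NaOH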
# M1 agonist: M1 muscarinic receptor agonism | CHO-M1 cells, Fluo-4 calcium fluorescence, agonist mode; stronger effect = higher value | B-score at 10 µM | 64,000 compounds, 3% hits | AID 626;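 active means fluorescence rise, raw or as B-score row- and column-corrected plate score, outside the 99.7% band of its plate's samples, either direction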
# Cdc25B block: human M-phase inducer phosphatase 2 inhibition; recombinant Cdc25B, OMFP fluorescence Ex485/Em525; AID 368; inhibition, %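 (compounds tested at 10 µM final in the well)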; 65,000 compounds, 0.1% hits; in the data active means inhibition above about 50%
# M1 antag: antagonists of rat M1 muscarinic receptor. P08482. CHO-M1 cells, Fluo-4 calcium, ACh EC80 antagonist mode; stronger effect = lower value. B-score at 10 µM. 64,000 compounds, 3.4% hits. AID 628;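 active means calcium fluorescence response, raw or row-and-column corrected B-score, differing from the plate sample mean either way at a set confidence level, mostly lower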
# HER2 expr 66K: inhibitors of human Her2 kinase expression; P04626; SKBR-3 HER2 protein level, AlphaScreen, 18-24 h; stronger effect = lower value; HER2 level % of control, % at 10 µM; 65,000 compounds, 0.69% hits;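 active means HER2 level under 5% of the carrier-only control; inconclusive means no clear call, values can overlap the other calls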;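 further: 100% = DMSO carrier and 0% = 500 nM PU-H71 HSP90 inhibitor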
# Target sequence (P04626 whole entry, looked up): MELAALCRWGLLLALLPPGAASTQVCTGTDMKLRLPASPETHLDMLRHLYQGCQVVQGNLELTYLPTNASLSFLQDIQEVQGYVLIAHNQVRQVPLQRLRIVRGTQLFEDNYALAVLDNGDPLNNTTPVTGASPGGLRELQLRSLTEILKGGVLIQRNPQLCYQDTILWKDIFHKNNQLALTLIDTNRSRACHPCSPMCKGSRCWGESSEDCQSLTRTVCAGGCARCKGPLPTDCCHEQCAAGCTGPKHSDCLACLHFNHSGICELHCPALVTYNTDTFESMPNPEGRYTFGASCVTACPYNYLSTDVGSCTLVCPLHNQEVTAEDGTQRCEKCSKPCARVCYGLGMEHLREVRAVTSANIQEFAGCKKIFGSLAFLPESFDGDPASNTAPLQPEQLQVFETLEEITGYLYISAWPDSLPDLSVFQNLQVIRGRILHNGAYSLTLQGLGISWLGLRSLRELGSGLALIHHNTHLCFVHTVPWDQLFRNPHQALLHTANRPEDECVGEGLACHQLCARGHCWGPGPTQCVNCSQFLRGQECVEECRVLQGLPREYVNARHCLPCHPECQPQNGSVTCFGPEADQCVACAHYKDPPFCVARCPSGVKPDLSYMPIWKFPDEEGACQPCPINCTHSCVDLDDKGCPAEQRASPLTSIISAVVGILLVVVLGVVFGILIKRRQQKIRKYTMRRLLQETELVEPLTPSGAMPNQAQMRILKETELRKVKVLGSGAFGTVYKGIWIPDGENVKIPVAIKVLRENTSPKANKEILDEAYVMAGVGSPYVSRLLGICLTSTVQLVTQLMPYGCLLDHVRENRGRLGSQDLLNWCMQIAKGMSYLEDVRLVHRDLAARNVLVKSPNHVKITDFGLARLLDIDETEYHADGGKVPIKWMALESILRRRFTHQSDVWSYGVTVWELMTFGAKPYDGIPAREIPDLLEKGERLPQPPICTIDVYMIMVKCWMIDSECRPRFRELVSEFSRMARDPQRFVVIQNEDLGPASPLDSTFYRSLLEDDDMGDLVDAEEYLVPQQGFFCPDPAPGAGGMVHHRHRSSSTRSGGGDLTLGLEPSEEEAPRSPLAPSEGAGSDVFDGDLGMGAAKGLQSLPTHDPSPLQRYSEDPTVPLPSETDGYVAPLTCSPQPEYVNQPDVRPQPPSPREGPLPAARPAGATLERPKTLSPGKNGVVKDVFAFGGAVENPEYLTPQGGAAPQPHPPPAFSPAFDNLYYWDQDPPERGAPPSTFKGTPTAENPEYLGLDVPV
# M1 ag confirm: rat M1 muscarinic agonism, confirmation; 1,700 compounds, 19% hits; fluorescence change (max-min) at 10 µM; shares compounds with M1 agonist; CHO-M1 cells, Fluo-4 calcium fluorescence, agonist mode; actives lie on both sides;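 active means fluorescence change differs from the solvent-only DMSO control mean at a set confidence level in both duplicate runs; inconclusive means differs from solvent-only control mean in just one of two runs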;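 further: an EC20 dose of acetylcholine follows compound addition during the same imaging run; raw fluorescence intensity difference in instrument units with no normalization to controls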
# M4 ag counter: rat M4 muscarinic agonism, M1 counter-screen; shares compounds with M1 agonist; CHO M4/Gqi5 cells, Fluo-4 calcium fluorescence, agonist mode; actives lie on both sides; fluorescence change (max-min) at 10 µM; 1,700 compounds, 9% hits; AID 1741;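 active means fluorescence change differing from the plate's solvent-only control wells at 99.7% confidence in both duplicates, whether higher or lower; inconclusive means differs from solvent controls in only one of two duplicates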
# The depositor's hits bear a star; ? = inconclusive; / = no result shown.
SMILES,HEK293 NFkB inh,DUSP1 inh,M1 agonist,Cdc25B block,M1 antag,HER2 expr 66K,M1 ag confirm,M4 ag counter
CCOC(=O)N1CCC(NC(=O)CCc2c(C)nc3ncnn3c2C)CC1,0,2,0.24,-1,-0.24,155,/,/
Cc1ccc(C)c(N2CCN(C(=O)CCCOc3cc(=O)n(C)c4ccccc34)CC2)c1,2,28,5.9*,-27,-0.93,72,-18,-23
Cc1ccc(-c2nc(CSCC(=O)N3CCCC3)c(C)o2)cc1,21,-4,0.58,-11,-0.0082,103,/,/
O=S(=O)(c1ccc(Oc2ccc(Br)cc2)cc1)N1CCOCC1,8,8,-0.1,-8,0.9,/,/,/
COc1cc(OC)cc(-c2nnc(SCc3c(F)cccc3Cl)o2)c1,4,9,-2.8*,-10,0.34,91,?,-42
Cc1ccc(CN2C(=O)CCC2C(=O)NCc2ccco2)cc1 (configuration not stated),8,8,0.33,22,0.65,83,/,/
CCN(CC)CCCN1C(=O)c2oc3ccccc3c(=O)c2C1c1cccnc1 (configuration not stated),15,17,0.087,1,0.46,105,/,/
COc1ccc(CCNc2oc(COc3ccc(Br)cc3)nc2C#N)cc1OC,/,11,4.9*,-16,-0.38,104,-24*,-72*
CCCCn1c(NC(=O)CC)c(C#N)c2nc3ccccc3nc21,12,17,-1.2,-3,0.28,61,/,/
CCOC(=O)c1cc(-c2ccc3c(c2)OCCO3)nc2c1c(C)nn2CCC#N,21,39,0.5,-17,0.079,108,/,/
CCOC(=O)C1CCCN(C(=O)CCC(=O)Nc2ccc3nc(N4CCOCC4)cc(C)c3c2)C1 (configuration not stated),-9,1,5.4*,-12,-1.3,81,?,-56
CCCC(NS(=O)(=O)c1ccc(Br)cc1)C(=O)O (configuration not stated),4,11,-0.75,-2,0.014,95,/,/
CCCCN(CCCNC(=O)C1CCN(S(=O)(=O)CC)CC1)c1ccccc1,16,15,-0.23,-10,-0.038,85,/,/
CC(C)C[C@H](NC(=O)Nc1ccc(S(N)(=O)=O)cc1)C(=O)O,26,-5,/,5,/,122,/,/
COc1ccccc1C(=O)N(Cc1nc(-c2ccc(Cl)cc2)no1)C(C)C,0,-4,-0.33,1,-0.53,98,/,/
C=CCn1c(=O)/c(=C/c2ccc(C)o2)s/c1=C(/C#N)C(=O)c1ccccc1,21,5,12*,12,0.32,47,86*,275*
Cc1nn(CC(=O)N(C)C)c(=O)c2ccccc12,9,-17,4.2*,2,0.41,108,-5.6,-25
CC1CC(=O)c2cnc(Nc3cccc(C(F)(F)F)c3)nc2C1 (configuration not stated),-2,-2,3*,4,0.45,113,-4.8,0.27
Cc1ccccc1N(Cc1nnc2n1CCCCC2)C(=O)Nc1ccccc1,15,6,-0.67,-11,0.96,115,/,/
CCOC(=O)CSC1=C(C#N)C(c2ccc(Cl)cc2)CC(=O)N1 (configuration not stated),4,-3,3*,-32,0.98,53,-14,?
O=C(Nc1ccc2snnc2c1)N1CCN(c2ccccc2)CC1,/,-6,0.068,/,-0.54,154,/,/
Cc1cccc(NC(=O)Cn2c(=O)oc3ccccc32)c1,14,-10,-1.2,-6,0.17,108,/,/
Cc1nc2[nH]c(=O)c3c(n2n1)NC1=C(C(=O)CC(C)(C)C1)C3c1ccc(F)cc1 (configuration not stated),14,-2,3.8*,3,0.0033,100,9.9,4.3
CCOC(=O)CSC1=C(C#N)C(c2ccc3c(c2)OCO3)CC(=O)N1 (configuration not stated),/,-3,-0.1,-23,0.22,63,/,/
Cn1c(=O)n(C)c2cc(S(=O)(=O)NCCc3ccccc3)ccc21,1,13,-3*,-1,-0.25,92,-16,?
SMILES,HEK293 NFkB inh,DUSP1 inh,M1 agonist,Cdc25B block,M1 antag,HER2 expr 66K,M1 ag confirm,M4 ag counter
O=C(NCc1ccccc1)N1CCC(c2nc3ccccc3[nH]2)CC1,11,-7,0.27,-8,-0.0062,84,/,/
O=C(CSc1nnnn1C1CCCCC1)NCCc1ccccc1,-2,16,-0.38,2,0.24,70,/,/
O=C(CCn1c(=O)oc2ccccc21)NCCN1CCc2ccccc2C1,14,6,3.3*,-9,0.41,87,-7.5,-30
CCOC(=O)c1ccc(-n2c(=O)[nH]c3ccccc3c2=O)cc1,/,-15,-2*,16,0.55,138,?,-75
Cc1ccc(-c2nn3c(-c4ccco4)nnc3c3ccccc23)cc1S(=O)(=O)NCC1CCCO1 (configuration not stated),25,38,5.3*,6,-0.95,66,3.3,-30
CCN1CCc2c(sc(N)c2C#N)C1,8,-5,12*,1,-1.5,63,15,3.3
CCC1Oc2ccc(C)cc2N(CC(=O)NCc2cccc(OC)c2)C1=O (configuration not stated),8,-20,0.36,0,-0.23,87,/,/
CCC(=O)N1CCN(c2ccc(NC(=O)c3cc4ccccc4o3)cc2Cl)CC1,12,10,4.5*,-2,-1.9*,85,-19,-35
COCCOC(=O)C1=C(C)NC(=O)NC1c1c(F)cccc1Cl (configuration not stated),7,-2,0.9,-14,0.24,96,/,/
Cc1ccccc1Nc1nc(N)nc(CSc2nc3ccccc3c(=O)n2CCCO)n1,20,38,4.1*,-11,0.15,82,?,-49
CC1CCCCN1S(=O)(=O)c1ccc(C(=O)Nc2nnc(-c3ccccc3Cl)o2)cc1 (configuration not stated),18,3,-2.5*,24,0.015,66,?,-45
Cc1nc2sccn2c1-c1csc(NCc2ccccc2)n1,29,8,8.3*,-12,-1.6,79,-10,?
Cc1ccccc1-n1c(SC/C(O)=C(\C#N)c2nc3ccccc3[nH]2)nnc1-c1ccncc1,8,41,3.9*,-5,-0.047,111,4.6,-4.6
